Assay results from PMC9563295 (Journal of the American Chemical Society, 2022).
Numbered stars: 1 amine (or outer) side, 2 acyl side, 3 side chain; on linkers, the order of the positions; unused ones are H or OH. Bridge positions count the residues as written; N and C are the ends. Square brackets hold non-standard residues; d marks the D form. Peptide text beside a SMILES is read from it. ξ: configuration not given here. ξβ3hPhg = O=C(CC(N[*:1])c1ccccc1)[*:2]; ξPhg = NC(C(=O)O)c1ccccc1; βAla = NCCC(=O)O

Target: hEGFR (Homo sapiens, UniProt P00533)
Experiment: Binding kinetics analysis by surface plasmon resonance
Conditions: KD compared with 2D and 18D

Chain of hEGFR (P00533 25-1210): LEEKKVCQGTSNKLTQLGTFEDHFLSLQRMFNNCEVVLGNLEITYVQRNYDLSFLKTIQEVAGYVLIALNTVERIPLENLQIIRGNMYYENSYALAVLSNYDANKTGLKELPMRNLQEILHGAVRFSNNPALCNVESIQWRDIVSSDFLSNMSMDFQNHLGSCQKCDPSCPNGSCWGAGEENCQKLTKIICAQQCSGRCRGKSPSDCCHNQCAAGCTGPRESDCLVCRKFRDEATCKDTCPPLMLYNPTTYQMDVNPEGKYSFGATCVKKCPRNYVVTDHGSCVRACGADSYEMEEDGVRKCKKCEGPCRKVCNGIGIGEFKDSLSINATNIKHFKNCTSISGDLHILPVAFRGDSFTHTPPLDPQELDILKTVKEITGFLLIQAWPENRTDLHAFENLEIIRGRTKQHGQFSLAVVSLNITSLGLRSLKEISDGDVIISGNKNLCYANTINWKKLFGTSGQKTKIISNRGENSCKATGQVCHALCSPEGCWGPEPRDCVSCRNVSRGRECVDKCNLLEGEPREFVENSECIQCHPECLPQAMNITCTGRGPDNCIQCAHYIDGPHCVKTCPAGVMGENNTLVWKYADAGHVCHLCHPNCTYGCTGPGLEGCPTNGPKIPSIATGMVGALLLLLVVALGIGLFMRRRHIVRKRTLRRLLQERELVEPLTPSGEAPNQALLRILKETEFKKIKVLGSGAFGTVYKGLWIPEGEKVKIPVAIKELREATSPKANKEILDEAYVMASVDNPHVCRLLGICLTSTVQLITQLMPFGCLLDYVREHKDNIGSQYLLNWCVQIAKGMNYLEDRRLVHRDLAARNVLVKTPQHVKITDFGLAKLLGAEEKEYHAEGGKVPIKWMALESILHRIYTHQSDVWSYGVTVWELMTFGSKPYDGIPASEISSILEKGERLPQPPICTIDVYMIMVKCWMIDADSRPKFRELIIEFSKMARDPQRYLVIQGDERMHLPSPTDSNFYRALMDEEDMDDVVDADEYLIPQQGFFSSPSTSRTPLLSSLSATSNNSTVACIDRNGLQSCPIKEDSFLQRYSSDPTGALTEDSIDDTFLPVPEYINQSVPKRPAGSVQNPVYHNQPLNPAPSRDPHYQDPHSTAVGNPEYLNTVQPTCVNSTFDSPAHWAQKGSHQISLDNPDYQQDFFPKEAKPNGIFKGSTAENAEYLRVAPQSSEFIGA

Row | fold stronger binding affinity in comparison with 2D and 18D | Structure (SMILES)
1 | approximately 10 fold | CC(C)[C@@H]1NC(=O)[C@H](CCCNC(=N)N)NC(=O)[C@H](Cc2ccc(O)cc2)NC(=O)[C@H](C(C)C)NC(=O)[C@H](C(C)C)NC(=O)[C@H](CCCNC(=N)N)NC(=O)[C@H](CC(=O)O)NC(=O)[C@H](CC(=O)O)NC(=O)CCNC(=O)[C@H](Cc2ccc(O)cc2)NC(=O)[C@H](Cc2ccc(O)cc2)NC(=O)[C@H](Cc2ccccc2)NC(=O)[C@@H](Cc2ccc(O)cc2)NC(=O)CSC[C@@H](C(=O)NCC(N)=O)NC(=O)CC(c2ccccc2)NC1=O (stereo partly drawn) [D4β] ({CH2CO}-[dY]FYY[βAla]DDRVVYRV[ξβ3hPhg]CG-NH2; thioether N-15)
2 | approximately 10 fold | CC(C)C[C@@H]1NC(=O)CC(c2ccccc2)NC(=O)[C@H](CC(C)C)NC(=O)[C@H](Cc2ccc(O)cc2)NC(=O)CSC[C@@H](C(=O)NCC(N)=O)NC(=O)[C@H](Cc2ccc(O)cc2)NC(=O)[C@H](CC(C)C)NC(=O)[C@H](Cc2ccc(O)cc2)NC(=O)[C@H](CCCNC(=N)N)NC(=O)[C@H](CC(N)=O)NC(=O)[C@@H]2CCCN2C(=O)CC(c2ccccc2)NC(=O)[C@H](CCCNC(=N)N)NC(=O)[C@H](CCCNC(=N)N)NC(=O)CC(c2ccccc2)NC(=O)[C@H](Cc2ccc(O)cc2)NC1=O (stereo partly drawn) [L2β, ^AcYL^βXLY^βXRR^βXPNRYLYCG-NH2] ({CH2CO}-YL[ξβ3hPhg]LY[ξβ3hPhg]RR[ξβ3hPhg]PNRYLYCG-NH2; thioether N-16)

Tested on: not listed separately
Experiment: Serum stability assay
Format: in vitro ADME
Conditions: human serum, 37 °C; mutant vs parent L2β or D4β
How it was run: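 Test peptides (parents plus Ala, backbone-shortening and sidechain-deletion mutants) incubated in human serum at 37 °C for up to 72 h. Percentage of remaining peptide over time estimated by LC/MS, and half-life (t1/2) derived from the decay.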

Row | Structure (SMILES) | fold lower t1/2 than the parent peptide
3 | CC(C)[C@@H]1NC(=O)[C@H](CCCNC(=N)N)NC(=O)[C@H](Cc2ccc(O)cc2)NC(=O)[C@H](C(C)C)NC(=O)[C@H](C(C)C)NC(=O)[C@H](CCCNC(=N)N)NC(=O)[C@H](CC(=O)O)NC(=O)[C@H](CC(=O)O)NC(=O)[C@H](C)NC(=O)[C@H](Cc2ccc(O)cc2)NC(=O)[C@H](Cc2ccc(O)cc2)NC(=O)[C@H](Cc2ccccc2)NC(=O)[C@@H](Cc2ccc(O)cc2)NC(=O)CSC[C@@H](C(=O)NCC(N)=O)NC(=O)CC(c2ccccc2)NC1=O (stereo partly drawn) [D4A.1] ({CH2CO}-[dY]FYYADDRVVYRV[ξβ3hPhg]CG-NH2; thioether N-15) | 26 fold
4 | CC(C)[C@@H]1NC(=O)[C@H](CCCNC(=N)N)NC(=O)[C@H](Cc2ccc(O)cc2)NC(=O)[C@H](C(C)C)NC(=O)[C@H](C(C)C)NC(=O)[C@H](CCCNC(=N)N)NC(=O)[C@H](CC(=O)O)NC(=O)[C@H](CC(=O)O)NC(=O)CCNC(=O)[C@H](Cc2ccc(O)cc2)NC(=O)[C@H](Cc2ccc(O)cc2)NC(=O)[C@H](Cc2ccccc2)NC(=O)[C@@H](Cc2ccc(O)cc2)NC(=O)CSC[C@@H](C(=O)NCC(N)=O)NC(=O)[C@H](C)NC1=O [D4A.2] ({CH2CO}-[dY]FYY[βAla]DDRVVYRVACG-NH2; thioether N-15) | 2.6 fold
5 | CC(C)[C@@H]1NC(=O)[C@H](CCCNC(=N)N)NC(=O)[C@H](Cc2ccc(O)cc2)NC(=O)[C@H](C(C)C)NC(=O)[C@H](C(C)C)NC(=O)[C@H](CCCNC(=N)N)NC(=O)[C@H](CC(=O)O)NC(=O)[C@H](CC(=O)O)NC(=O)CNC(=O)[C@H](Cc2ccc(O)cc2)NC(=O)[C@H](Cc2ccc(O)cc2)NC(=O)[C@H](Cc2ccccc2)NC(=O)[C@@H](Cc2ccc(O)cc2)NC(=O)CSC[C@@H](C(=O)NCC(N)=O)NC(=O)CC(c2ccccc2)NC1=O (stereo partly drawn) [D4α.1] ({CH2CO}-[dY]FYYGDDRVVYRV[ξβ3hPhg]CG-NH2; thioether N-15) | 2 fold
6 | CC(C)C[C@@H]1NC(=O)[C@H](C)NC(=O)[C@H](CC(C)C)NC(=O)[C@H](Cc2ccc(O)cc2)NC(=O)CSC[C@@H](C(=O)NCC(N)=O)NC(=O)[C@H](Cc2ccc(O)cc2)NC(=O)[C@H](CC(C)C)NC(=O)[C@H](Cc2ccc(O)cc2)NC(=O)[C@H](CCCNC(=N)N)NC(=O)[C@H](CC(N)=O)NC(=O)[C@@H]2CCCN2C(=O)[C@H](C)NC(=O)[C@H](CCCNC(=N)N)NC(=O)[C@H](CCCNC(=N)N)NC(=O)[C@H](C)NC(=O)[C@H](Cc2ccc(O)cc2)NC1=O [L2A] ({CH2CO}-YLALYARRAPNRYLYCG-NH2; thioether N-16) | approximately 10 fold

Target: hEGF–hEGFR interaction (Homo sapiens, UniProt P00533)
Experiment: hEGFR inhibition assay using AlphaLISA
Format: biochemical
Conditions: not given

Chain of hEGF–hEGFR interaction (P00533 25-645 limits assumed): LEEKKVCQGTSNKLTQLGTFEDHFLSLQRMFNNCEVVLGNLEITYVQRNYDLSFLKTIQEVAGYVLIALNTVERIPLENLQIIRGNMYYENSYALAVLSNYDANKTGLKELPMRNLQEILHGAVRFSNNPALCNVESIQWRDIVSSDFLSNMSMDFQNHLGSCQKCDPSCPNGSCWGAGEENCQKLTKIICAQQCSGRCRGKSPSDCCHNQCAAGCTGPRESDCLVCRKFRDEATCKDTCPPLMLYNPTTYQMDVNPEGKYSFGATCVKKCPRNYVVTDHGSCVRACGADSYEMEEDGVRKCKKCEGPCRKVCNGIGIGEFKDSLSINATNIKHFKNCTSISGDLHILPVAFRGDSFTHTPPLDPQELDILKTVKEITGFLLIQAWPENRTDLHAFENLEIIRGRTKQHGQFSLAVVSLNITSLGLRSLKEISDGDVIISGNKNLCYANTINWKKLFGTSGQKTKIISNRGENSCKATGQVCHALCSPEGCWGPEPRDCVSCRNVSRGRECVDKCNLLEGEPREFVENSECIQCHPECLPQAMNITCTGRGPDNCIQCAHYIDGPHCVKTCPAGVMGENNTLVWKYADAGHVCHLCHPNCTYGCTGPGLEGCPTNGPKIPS

Row | PPI inhibitory activity against hEGF–hEGFR interaction (in words) | Structure (SMILES)
7 | no inhibitory activity | CC(C)C[C@H](NC(=O)CNC(=O)[C@H](CCCNC(=N)N)NC(=O)CC(NC(=O)[C@@H]1CSCC(=O)N[C@H](Cc2ccc(O)cc2)C(=O)N[C@@H](C(C)C)C(=O)N[C@@H](Cc2ccc(O)cc2)C(=O)N1)c1ccccc1)C(=O)N[C@@H](CC(=O)O)C(=O)N1CCC[C@H]1C(=O)N[C@@H](CCCNC(=N)N)C(=O)N[C@@H](CC(C)C)C(=O)N[C@@H](CO)C(=O)N[C@@H](CCCNC(=N)N)C(=O)N[C@@H](Cc1ccccc1)C(=O)N[C@@H](CO)C(=O)NCC(N)=O (stereo partly drawn) [D2β, ^AcyVYC^βXRGLDPRLSRFSG-NH2] ({CH2CO}-[dY]VYC[ξβ3hPhg]RGLDPRLSRFSG-NH2; thioether N-4)
8 | complete loss of the activity | CC(C)[C@@H]1NC(=O)[C@H](CCCNC(=N)N)NC(=O)[C@H](Cc2ccc(O)cc2)NC(=O)[C@H](C(C)C)NC(=O)[C@H](C(C)C)NC(=O)[C@H](CCCNC(=N)N)NC(=O)[C@H](CC(=O)O)NC(=O)[C@H](CC(=O)O)NC(=O)[C@H](C)NC(=O)[C@H](Cc2ccc(O)cc2)NC(=O)[C@H](Cc2ccc(O)cc2)NC(=O)[C@H](Cc2ccccc2)NC(=O)[C@@H](Cc2ccc(O)cc2)NC(=O)CSC[C@@H](C(=O)NCC(N)=O)NC(=O)[C@H](C)NC1=O [D4A] ({CH2CO}-[dY]FYYADDRVVYRVACG-NH2; thioether N-15)
9 | complete loss of the activity | CC(C)[C@@H]1NC(=O)[C@H](CCCNC(=N)N)NC(=O)[C@H](Cc2ccc(O)cc2)NC(=O)[C@H](C(C)C)NC(=O)[C@H](C(C)C)NC(=O)[C@H](CCCNC(=N)N)NC(=O)[C@H](CC(=O)O)NC(=O)[C@H](CC(=O)O)NC(=O)CNC(=O)[C@H](Cc2ccc(O)cc2)NC(=O)[C@H](Cc2ccc(O)cc2)NC(=O)[C@H](Cc2ccccc2)NC(=O)[C@@H](Cc2ccc(O)cc2)NC(=O)CSC[C@@H](C(=O)NCC(N)=O)NC(=O)C(c2ccccc2)NC1=O (stereo partly drawn) [D4α, ^AcyFYYGDDRVVYRVXCG-NH2] ({CH2CO}-[dY]FYYGDDRVVYRV[ξPhg]CG-NH2; thioether N-15)

Same assay, conditions: mutant vs parent L2β, D3β or D4β

Row | fold increase of IC50 compared to the parent peptide | Structure (SMILES)
10 | 2.2 fold | CC(C)[C@@H]1NC(=O)[C@H](CCCNC(=N)N)NC(=O)[C@H](Cc2ccc(O)cc2)NC(=O)[C@H](C(C)C)NC(=O)[C@H](C(C)C)NC(=O)[C@H](CCCNC(=N)N)NC(=O)[C@H](CC(=O)O)NC(=O)[C@H](CC(=O)O)NC(=O)CCNC(=O)[C@H](Cc2ccc(O)cc2)NC(=O)[C@H](Cc2ccc(O)cc2)NC(=O)[C@H](Cc2ccccc2)NC(=O)[C@@H](Cc2ccc(O)cc2)NC(=O)CSC[C@@H](C(=O)NCC(N)=O)NC(=O)CCNC1=O [D4βG] ({CH2CO}-[dY]FYY[βAla]DDRVVYRV[βAla]CG-NH2; thioether N-15)
11 | 460 fold | CC(C)C[C@@H]1NC(=O)CC(c2ccccc2)NC(=O)[C@H](CC(C)C)NC(=O)[C@H](Cc2ccc(O)cc2)NC(=O)CSC[C@@H](C(=O)NCC(N)=O)NC(=O)[C@H](Cc2ccc(O)cc2)NC(=O)[C@H](CC(C)C)NC(=O)[C@H](Cc2ccc(O)cc2)NC(=O)[C@H](CCCNC(=N)N)NC(=O)[C@H](CC(N)=O)NC(=O)[C@@H]2CCCN2C(=O)CC(c2ccccc2)NC(=O)[C@H](CCCNC(=N)N)NC(=O)[C@H](CCCNC(=N)N)NC(=O)C(c2ccccc2)NC(=O)[C@H](Cc2ccc(O)cc2)NC1=O (stereo partly drawn) [L2α.2, ^AcYL^βXLYXRR^βXPNRYLYCG-NH2] ({CH2CO}-YL[ξβ3hPhg]LY[ξPhg]RR[ξβ3hPhg]PNRYLYCG-NH2; thioether N-16)
12 | 1270 fold | CC(C)C[C@@H]1NC(=O)CC(c2ccccc2)NC(=O)[C@H](CC(C)C)NC(=O)[C@H](Cc2ccc(O)cc2)NC(=O)CSC[C@@H](C(=O)NCC(N)=O)NC(=O)[C@H](Cc2ccc(O)cc2)NC(=O)[C@H](CC(C)C)NC(=O)[C@H](Cc2ccc(O)cc2)NC(=O)[C@H](CCCNC(=N)N)NC(=O)[C@H](CC(N)=O)NC(=O)[C@@H]2CCCN2C(=O)CC(c2ccccc2)NC(=O)[C@H](CCCNC(=N)N)NC(=O)[C@H](CCCNC(=N)N)NC(=O)CCNC(=O)[C@H](Cc2ccc(O)cc2)NC1=O (stereo partly drawn) [L2βG.2, ^AcYL^βXLY^βGRR^βXPNRYLYCG-NH2] ({CH2CO}-YL[ξβ3hPhg]LY[βAla]RR[ξβ3hPhg]PNRYLYCG-NH2; thioether N-16)
